Where a SMILES comes first, the peptide text is derived from it. Bridges are numbered along the chain shown (N, C = ends). [ ]: non-standard residue; d: D form. S5 = C=CCCC[C@](C)(N)C(=O)O
Columns and labels:
[1] = system: Human immunodeficiency virus 1; assay: Antiviral activity against HIV1 subtype B' CNE6 pseudovirus assessed as inhibition of viral infection in Ghost (3)X4/R5 cells after 48 hrs by Bright-Glo luciferase reporter gene assay; assay type: functional, organism-based; settings: Human immunodeficiency virus 1, subtype B' CNE6, 48 h
In short: (§1)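 Single-round env-pseudotyped luciferase reporter viruses were made in HEK293T cells with the pNL4-3.Luc.R-E backbone. Ghost(3)X4/R5 target cells (CD4, CXCR4, CCR5) were grown in DMEM with 10% heat-inactivated FBS at 37 °C, 5% CO2. Peptides in 3-fold dilutions were preincubated with 100 TCID50 of virus for 1 h at room temperature. The mixture was added at 10^4 cells/well for 48 h at 37 °C. IC50 came from a variable-slope dose-response fit of luciferase reduction versus controls.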

[2] = system: Human immunodeficiency virus 1; assay: Antiviral activity against HIV1 subtype B' CNE11 pseudovirus assessed as inhibition of viral infection in Ghost (3)X4/R5 cells after 48 hrs by Bright-Glo luciferase reporter gene assay; assay type: functional, organism-based; settings: Human immunodeficiency virus 1, subtype B' CNE11, 48 h; in short: as §1
[3] = system: Human immunodeficiency virus 1; assay: Antiviral activity against HIV1 subtype BC CNE15 pseudovirus assessed as inhibition of viral infection in Ghost (3)X4/R5 cells after 48 hrs by Bright-Glo luciferase reporter gene assay; assay type: functional, organism-based; settings: Human immunodeficiency virus 1, subtype BC CNE15, 48 h; in short: as §1
[4] = system: Human immunodeficiency virus 1; assay: Antiviral activity against HIV1 subtype BC CNE30 pseudovirus assessed as inhibition of viral infection in Ghost (3)X4/R5 cells after 48 hrs by Bright-Glo luciferase reporter gene assay; assay type: functional, organism-based; settings: Human immunodeficiency virus 1, subtype BC CNE30, 48 h; in short: as §1
[5] = system: Human immunodeficiency virus 1; assay: Antiviral activity against HIV1 subtype CRF01_AE CNE5 pseudovirus assessed as inhibition of viral infection in Ghost (3)X4/R5 cells after 48 hrs by Bright-Glo luciferase reporter gene assay; assay type: functional, organism-based, HIV-1 CRF01_AE; settings: Human immunodeficiency virus 1, CNE5, 48 h; in short: as §1
[6] = system: Human immunodeficiency virus 1; assay: Antiviral activity against HIV1 subtype CRF01_AE CNE55 pseudovirus assessed as inhibition of viral infection in Ghost (3)X4/R5 cells after 48 hrs by Bright-Glo luciferase reporter gene assay; assay type: functional, organism-based, HIV-1 CRF01_AE; settings: Human immunodeficiency virus 1, CNE55, 48 h; in short: as §1
[7] = system: Human immunodeficiency virus 1; assay: Antiviral activity against HIV-1 subtype B SF162 pseudovirus assessed as inhibition of viral infection in Ghost (3)X4/R5 cells after 48 hrs by Bright-Glo luciferase reporter gene assay; assay type: functional, organism-based; settings: Human immunodeficiency virus 1, SF162 ISOLATE; in short: as §1
[8] = system: Human immunodeficiency virus 1; assay: Antiviral activity against HIV-1 subtype B JRFL pseudovirus assessed as inhibition of viral infection in Ghost (3)X4/R5 cells after 48 hrs by Bright-Glo luciferase reporter gene assay; assay type: functional, organism-based, HIV-1 group M; settings: Human immunodeficiency virus 1, JRFL; in short: as §1
[9] = system: Human immunodeficiency virus 1; assay: Antiviral activity against HIV-1 subtype B HXB2 pseudovirus assessed as inhibition of viral infection in Ghost (3)X4/R5 cells after 48 hrs by Bright-Glo luciferase reporter gene assay; assay type: functional, organism-based; settings: Human immunodeficiency virus 1, M:B_HXB2R; in short: as §1
chymotrypsin = assay: Drug metabolism assessed as chymotrypsin (unknown origin)-mediated compound degradation by measuring compound half life at 25 uM by HPLC analysis; assay type: ADME, Homo sapiens
In short: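 Peptide stock was 1 mM in DMSO, diluted into 50 mM PBS pH 7.4 containing chymotrypsin (0.5 ng/μL) and 50 mM CaCl2. Digestion ran at 30 °C. Remaining peptide was monitored by reversed-phase HPLC on a C4 column at 1.0 mL/min, acetonitrile/water with 0.1% TFA.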

[10] = system: Human immunodeficiency virus 1; assay: Resistance index, ratio of IC50 for inhibition of gp41 D36G mutant-mediated T20-resistant HIV1 NL4-3 viral infection in Ghost (3)X4/R5 cells to IC50 for inhibition of gp41-mediated HIV1 NL4-3 infection in Ghost (3)X4/R5 cells; assay type: cell-based
[11] = system: Human immunodeficiency virus 1; assay: Resistance index, ratio of IC50 for inhibition of gp41 I37T mutant-mediated T20-resistant HIV1 NL4-3 viral infection in Ghost (3)X4/R5 cells to IC50 for inhibition of gp41-mediated HIV1 NL4-3 infection in Ghost (3)X4/R5 cells; assay type: cell-based
[12] = system: Human immunodeficiency virus 1; assay: Resistance index, ratio of IC50 for inhibition of gp41 V38M mutant-mediated T20-resistant HIV1 NL4-3 viral infection in Ghost (3)X4/R5 cells to IC50 for inhibition of gp41-mediated HIV1 NL4-3 infection in Ghost (3)X4/R5 cells; assay type: cell-based
[13] = system: Human immunodeficiency virus 1; assay: Resistance index, ratio of IC50 for inhibition of gp41 Q40H mutant-mediated T20-resistant HIV1 NL4-3 viral infection in Ghost (3)X4/R5 cells to IC50 for inhibition of gp41-mediated HIV1 NL4-3 infection in Ghost (3)X4/R5 cells; assay type: cell-based
[14] = system: Human immunodeficiency virus 1; assay: Resistance index, ratio of IC50 for inhibition of gp41 N43K mutant-mediated T20-resistant HIV1 NL4-3 viral infection in Ghost (3)X4/R5 cells to IC50 for inhibition of gp41-mediated HIV1 NL4-3 infection in Ghost (3)X4/R5 cells; assay type: cell-based
[15] = system: Human immunodeficiency virus 1; assay: Resistance index, ratio of IC50 for inhibition of gp41 I37T/N43K double mutant-mediated T20-resistant HIV1 NL4-3 viral infection in Ghost (3)X4/R5 cells to IC50 for inhibition of gp41-mediated HIV1 NL4-3 infection in Ghost (3)X4/R5 cells; assay type: cell-based
[16] = system: Human immunodeficiency virus 1; assay: Resistance index, ratio of IC50 for inhibition of gp41 G36S/V38M double mutant-mediated T20-resistant HIV1 NL4-3 viral infection in Ghost (3)X4/R5 cells to IC50 for inhibition of gp41-mediated HIV1 NL4-3 infection in Ghost (3)X4/R5 cells; assay type: cell-based
[17] = system: Human immunodeficiency virus 1; assay: Resistance index, ratio of IC50 for inhibition of gp41 V38A/N42T double mutant-mediated T20-resistant HIV1 NL4-3 viral infection in Ghost (3)X4/R5 cells to IC50 for inhibition of gp41-mediated HIV1 NL4-3 infection in Ghost (3)X4/R5 cells; assay type: cell-based
[18] = system: Human immunodeficiency virus 1; assay: Resistance index, ratio of IC50 for inhibition of gp41 V38A mutant-mediated T20-resistant HIV1 NL4-3 viral infection in Ghost (3)X4/R5 cells to IC50 for inhibition of gp41-mediated HIV1 NL4-3 infection in Ghost (3)X4/R5 cells; assay type: cell-based

Row | Compound | IC50 [1] | IC50 [2] | IC50 [3] | IC50 [4] | IC50 [5] | IC50 [6] | IC50 [7] | IC50 [8] | IC50 [9] | half-life at 25 µM (chymotrypsin) | Ratio IC50 [10] | Ratio IC50 [11] | Ratio IC50 [12] | Ratio IC50 [13] | Ratio IC50 [14] | Ratio IC50 [15] | Ratio IC50 [16] | Ratio IC50 [17] | Ratio IC50 [18]
1 | CC[C@H](C)[C@H](NC(=O)[C@H](CCCCN)NC(=O)[C@H](CCCCN)NC(=O)[C@H](CC(=O)O)NC(=O)[C@H](Cc1c[nH]c2ccccc12)NC(=O)[C@H](CCC(=O)O)NC(=O)[C@H](CCC(=O)O)NC(=O)[C@H](Cc1c[nH]c2ccccc12)NC(=O)[C@@H](NC(=O)[C@H](CCSC)NC(C)=O)[C@@H](C)O)C(=O)N[C@@H](CCC(=O)O)C(=O)N[C@@H](CCC(=O)O)C(=O)N[C@@H](Cc1ccc(O)cc1)C(=O)N[C@H](C(=O)N[C@@]1(C)CCC/C=C\CCC[C@@](C)(C(=O)N[C@@H](CC(C)C)C(=O)N[C@H](C(=O)N[C@@H](CCCCN)C(=O)N[C@@H](CCCCN)C(=O)N[C@@H](CO)C(N)=O)[C@@H](C)CC)NC(=O)[C@H](CCC(=O)O)NC(=O)[C@H]([C@@H](C)CC)NC(=O)[C@H](CCCCN)NC1=O)[C@@H](C)O (Ac-MTWEEWDKKIEEYT[S5]KIE[S5]LIKKS-NH2; staple (Z) 15-19) | 10.4 nM | 8.8 nM | 14 nM | 71.7 nM | 27.7 nM | 82.3 nM | 14.4 nM | 8.7 nM | 0.5 nM | 8.25 h |  |  |  |  |  |  |  |  | 
2 | CC[C@H](C)[C@H](NC(=O)[C@H](CC(C)C)NC(=O)[C@H](CCC(=O)O)NC(=O)[C@H](CCC(=O)O)NC(=O)[C@@H](NC(=O)[C@H](CCCCN)NC(=O)[C@H](CCCCN)NC(=O)[C@@H](NC(=O)[C@H](Cc1ccc(O)cc1)NC(=O)[C@]1(C)CCC/C=C\CCC[C@](C)(NC(=O)[C@H](CC(=O)O)NC(=O)[C@H](Cc2c[nH]c3ccccc23)NC(=O)[C@H](CCC(=O)O)NC(=O)[C@H](CCC(=O)O)NC(=O)[C@H](Cc2c[nH]c3ccccc23)NC(=O)[C@@H](NC(=O)[C@H](CCSC)NC(C)=O)[C@@H](C)O)C(=O)N[C@@H](CCCCN)C(=O)N[C@@H]([C@@H](C)CC)C(=O)N[C@@H](CCC(=O)O)C(=O)N1)[C@@H](C)O)[C@@H](C)CC)C(=O)N[C@@H](CCCCN)C(=O)N[C@@H](CCCCN)C(=O)N[C@@H](CO)C(N)=O (Ac-MTWEEWD[S5]KIE[S5]YTKKIEELIKKS-NH2; staple (Z) 8-12) | 12.5 nM | 7.2 nM | 3.3 nM | 16.2 nM | 6.8 nM | 20.3 nM | 3.3 nM | 8.6 nM | 0.4 nM | 11.8 h |  |  |  |  |  |  |  |  | 
3 | CC[C@H](C)[C@H](NC(=O)[C@H](CC(C)C)NC(=O)[C@]1(C)CCC/C=C\CCC[C@](C)(NC(=O)[C@@H](NC(=O)[C@H](Cc2ccc(O)cc2)NC(=O)[C@]2(C)CCC/C=C\CCC[C@](C)(NC(=O)[C@H](CC(=O)O)NC(=O)[C@H](Cc3c[nH]c4ccccc34)NC(=O)[C@H](CCC(=O)O)NC(=O)[C@H](CCC(=O)O)NC(=O)[C@H](Cc3c[nH]c4ccccc34)NC(=O)[C@@H](NC(=O)[C@H](CCSC)NC(C)=O)[C@@H](C)O)C(=O)N[C@@H](CCCCN)C(=O)N[C@@H]([C@@H](C)CC)C(=O)N[C@@H](CCC(=O)O)C(=O)N2)[C@@H](C)O)C(=O)N[C@@H](CCCCN)C(=O)N[C@@H]([C@@H](C)CC)C(=O)N[C@@H](CCC(=O)O)C(=O)N1)C(=O)N[C@@H](CCCCN)C(=O)N[C@@H](CCCCN)C(=O)N[C@@H](CO)C(N)=O (Ac-MTWEEWD[S5]KIE[S5]YT[S5]KIE[S5]LIKKS-NH2; staple (Z) 8-12, 15-19) | 1.2 nM | 2.6 nM | 1.8 nM | 7.7 nM | 3.6 nM | 5.3 nM | 1 nM | 0.6 nM | 0.05 nM | 61.1 h | 1.4 | 1.6 | 1 | 1.1 | 3.3 | 2.2 | 2.1 | 0.5 | 0.8
4 | Ac-MTWEEWDKKIEEYTKKIEELIKKS-NH2 | 10.3 nM | 5.9 nM | 7.5 nM | 22.3 nM | 35 nM | 12.9 nM | 2.9 nM | 7.3 nM | 2.4 nM | 2.08 h | 2.3 | 2.6 | 2.3 | 1.1 | 19 | 13 | 3.4 | 1.2 | 1.5

From ChEMBL document CHEMBL4257519, “Generation of a long-acting fusion inhibitor against HIV-1” (Medchemcomm, 2018)
